The subject of this test is Pseudomonas aeruginosa. As to the kind of experiment: Antimicrobial activity against Pseudomonas aeruginosa H1001 expressing luciferase gene assessed as ratio antimicrobial IC50 for drug to Bac2A peptide by luminescence assay. The class given is functional. In outline: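 Peptides are made by SPOT synthesis on cellulose, cleaved, and the spots placed in plate wells. Overnight P. aeruginosa H1001 (fliC::luxCDABE) is diluted 1:500 in 100 mM Tris-HCl pH 7.3 with 20 mM glucose and added to the wells. After 30 min, serial dilutions (8 rows) are made. Luminescence is read at 4 h. IC50 is taken from a sigmoid fit and expressed relative to Bac2A run in the same series.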
As to H-WSQNVRTRI-OH, the “Ratio IC50” value came out at 5.71. Under H-KIRRKVRWG-OH stands 10.55; under H-IRRRKWWWW-OH, 0.21. Under H-WHGVRWWKW-OH stands 2.5. Under H-RSGKKRWRR-OH stands 6.5; under H-GWKILRKRK-OH, 2.74. H-WRRWWKWWR-OH: the “Ratio IC50” value is on record as 0.23. In the case of H-GRRWGMGVR-OH, the “Ratio IC50” value turned out to be 7.75.

Consider H-WKRWKWWKR-OH, for which the “Ratio IC50” value was determined as 0.25. To H-LRWRWWKIK-OH belongs 0.26. As to `N=C(N)NCCC[C@H](NC(=O)[C@H](CCCCN)NC(=O)[C@H](CCCNC(=N)N)NC(=O)[C@@H](N)CCCNC(=N)N)C(=O)N[C@@H](Cc1c[nH]c2ccccc12)C(=O)N[C@@H](Cc1c[nH]c2ccccc12)C(=O)N[C@@H](Cc1c[nH]c2ccccc12)C(=O)N[C@@H](Cc1c[nH]c2ccccc12)C(=O)N[C@@H](Cc1c[nH]c2ccccc12)C(=O)O`, the “Ratio IC50” value came to 0.43. To H-IRKWRRWWK-OH belongs 0.41; to H-KFRKRVWWW-OH, 0.3.

Consider H-RKWMGRFLM-OH, for which the “Ratio IC50” value was 4.38. Under H-RHWKTWWKR-OH stands 0.95. To H-KIWWWWRRR-OH belongs 0.21; to H-LRFILWWKR-OH, 0.88. Under H-RKRWLWRWW-OH stands 0.25. Turning to H-KRWWWWRFR-OH, the “Ratio IC50” value was determined as 0.24.

Turning to H-IRWWKRWWR-OH, the “Ratio IC50” value is reported as 0.21. In the case of H-KRWWWVWKR-OH, the “Ratio IC50” value turned out to be 0.36. On to H-FVWQKGTNR-OH, for which the “Ratio IC50” value came to 11.3. With H-IRQWWRRWW-OH, the “Ratio IC50” value worked out at 0.5. Under H-IKRWWWRRW-OH stands 0.22; under H-VSGNWRGSR-OH, 8.54. Consider H-SWYRTRKRV-OH, for which the “Ratio IC50” value worked out at 6.66. To H-KRWWKWIRW-OH belongs 0.04. To H-RRRKWWIWG-OH belongs 0.57; to H-AWKIKKGRI-OH, 3.59; to H-GIKWRSRRW-OH, 1.06. To H-RNKFGGNWR-OH belongs 25. Consider H-KRWLTWRFR-OH, for which the “Ratio IC50” value worked out at 0.54.

As for H-WGKRRGWNT-OH, the “Ratio IC50” value amounted to 7.91.

As for H-GGRGTRWHG-OH, the “Ratio IC50” value turned out to be 8.6.

With H-WVKVWKYTW-OH, the “Ratio IC50” value was determined as 5.64. As for H-RWWRWRKWW-OH, the “Ratio IC50” value stood at 0.28. To H-ARGKSIKNR-OH belongs 8.35. Under H-RWRWWIKII-OH stands 0.46; under H-RKWWRWWRW-OH, 0.31; under H-HYKFQRWIK-OH, 2.79.

For the compound H-VLVKKRRRR-OH, the “Ratio IC50” value was 12.48.

With H-KKSKQLWKR-OH, the “Ratio IC50” value was 3.23. Under H-GVRSWSQRT-OH stands 8.5; under H-AGGMRKRTR-OH, 25; under H-LVFRKYWKR-OH, 0.99. Under H-FVVMKRIVW-OH stands 5.38. For H-RGRTSNWKM-OH, the “Ratio IC50” value is reported as 7.07.

In the case of H-IKRWWRWWR-OH, the “Ratio IC50” value is on record as 0.23.

On to H-RWRGIVHIR-OH, for which the “Ratio IC50” value is recorded as 4.93. Under H-SSGVRWSWR-OH stands 8.16; under H-SFNWKRSGK-OH, 25; under H-KRWRWWRWW-OH, 0.28. To H-IRRRWWWIV-OH belongs 0.23. Under H-KKRWVWVIR-OH stands 0.35. Regarding H-RLVHWIRRV-OH, the “Ratio IC50” value came out at 2.62. To H-ARGRWINGR-OH belongs 7.24.

H-RWFRWWKRW-OH: the “Ratio IC50” value came to 0.26. To H-KNRGRWFSH-OH belongs 9.79; to H-IRRRKKRIK-OH, 6.42. To H-RRRKWWIWW-OH belongs 0.18; to H-GGIRRLRWY-OH, 1.16.

H-RRMGNGGFR-OH: the “Ratio IC50” value is on record as 8.71. Under H-WHYRSQVGR-OH stands 6.65; under H-RRFKKWYWY-OH, 0.26; under H-KNNRRWQGR-OH, 6.45. To H-RKRTKVTWI-OH belongs 5.11.

Regarding H-KKRWLWWWR-OH, the “Ratio IC50” value came to 0.3. To H-IWIWRKLRW-OH belongs 0.46; to H-RIWYWYKRW-OH, 0.36. Regarding H-WVRFVYRYW-OH, the “Ratio IC50” value stood at 2.15.

Turning to H-RRMKKLRRK-OH, the “Ratio IC50” value is 4.22. To H-RWRIKRWWW-OH belongs 0.12. To H-IRRIVRRKI-OH belongs 11.15; to H-KWWRWWRKW-OH, 0.2; to H-RWWLKIRKW-OH, 0.18. Regarding H-RWMVSKIWY-OH, the “Ratio IC50” value is on record as 25. Regarding H-WHGGQKWRK-OH, the “Ratio IC50” value was 8.5. Regarding H-GRTMNGRW-OH, the “Ratio IC50” value came out at 6.93. Under H-RRWWHLWRK-OH stands 0.38; under H-KRWWIRWWR-OH, 0.21. To H-AFRGSRHRM-OH [AFRGSRHRM] belongs 11.36; to H-RRRWWWIIV-OH, 0.85; to H-RRKWWWRWW-OH, 0.27. To H-RKIWWWRIR-OH belongs 0.59; to H-KRKLIRWWW-OH, 0.23; to H-RVKTWRVRT-OH, 5.66. In the case of H-GRNGWYRIN-OH, the “Ratio IC50” value is recorded as 10.74.

For H-WIRKRSRIF-OH, the “Ratio IC50” value was 3.39. To H-ATRKGYSKF-OH belongs 25. Turning to H-IVVRVWVVR-OH, the “Ratio IC50” value stood at 3.5.

Take H-KRWVWYRYW-OH: the “Ratio IC50” value is reported as 0.54. Under H-IKWWWRMRI-OH stands 0.39; under H-GRQISWGRT-OH, 8.04; under H-RWRRWKWWW-OH, 0.4.

Turning to H-KRWWKWWRR-OH, the “Ratio IC50” value amounted to 0.13.

As to H-RVRWWKKRW-OH, the “Ratio IC50” value was determined as 0.27. Under H-VRIVRVRIR-OH stands 2.22. As to H-QRNKGLRHH-OH, the “Ratio IC50” value worked out at 8.76.

Take H-TRGWSLGTR-OH: the “Ratio IC50” value was 12.15. As for H-GRIGGKNVR-OH, the “Ratio IC50” value came out at 9.12. Under H-IWKRWWRRW-OH stands 0.24; under H-RRVQRGKWW-OH, 6.3; under H-RLKKVRWWW-OH, 0.34. Under H-GMRRWRGKN-OH stands 6.05. To H-RWRRKWWWW-OH belongs 0.39; to H-RWIGVIIKY-OH, 2.24; to H-RRIWRWWWW-OH, 0.68.

Regarding H-WRNRKVVWR-OH, the “Ratio IC50” value came to 6.79.

Regarding H-INRKRRLRW-OH, the “Ratio IC50” value worked out at 4.25. Under H-RIKVIWWWR-OH stands 0.51; under H-RRWWMRWWV-OH, 0.33; under H-KRFWIWFWR-OH, 3.04. On to H-NQKWSGRRR-OH, for which the “Ratio IC50” value was 7.97. For H-GWNTMGRRW-OH, the “Ratio IC50” value was found to be 6.32. Under H-RRWFVKWWY-OH stands 0.52; under H-KWRRWKRWW-OH, 0.15; under H-WKRWRWIRW-OH, 0.28.

With H-GRMRLWNGR-OH, the “Ratio IC50” value was determined as 7.91. Regarding H-ILRVISKRR-OH, the “Ratio IC50” value is 25. Under H-WRWRWWKRW-OH stands 0.28. Under H-RWLVLRKRW-OH stands 0.53. To H-KRWWIWRIR-OH belongs 0.35. Regarding H-WGRTRWSSR-OH, the “Ratio IC50” value was 9.64.

As for H-NRRNGQMRR-OH, the “Ratio IC50” value is reported as 8.41.

As to H-RWILWWWRI-OH, the “Ratio IC50” value worked out at 25. To H-KWWKIWWKR-OH belongs 0.2; to H-ASKRVGVRN-OH, 8.17. Under H-ATWIWVFRR-OH stands 4.88; under `N=C(N)NCCC[C@H](NC(=O)[C@H](CCCNC(=N)N)NC(=O)[C@@H](N)CCCNC(=N)N)C(=O)N[C@@H](Cc1c[nH]c2ccccc12)C(=O)N[C@@H](Cc1c[nH]c2ccccc12)C(=O)N[C@@H](Cc1c[nH]c2ccccc12)C(=O)N[C@@H](Cc1c[nH]c2ccccc12)C(=O)N[C@@H](Cc1c[nH]c2ccccc12)C(=O)N[C@@H](Cc1c[nH]c2ccccc12)C(=O)O`, 1.82; under H-AMLGGRQWR-OH, 6.75. Under H-RQNGVWRVF-OH stands 8.26; under H-RWKIFIRWW-OH, 1.82; under H-MINRVRLRW-OH, 2.77. With H-WRWWWKKWR-OH, the “Ratio IC50” value is listed as 0.19. To H-WRFKVLRQR-OH belongs 7.08; to H-RWKMWWRWV-OH, 0.24; to H-SKNVRTWRQ-OH, 7.06. To H-WRWWKWWRR-OH belongs 0.23.

For H-WGGHKRRGW-OH, the “Ratio IC50” value turned out to be 6.19.

As for H-GSRRFGWNR-OH, the “Ratio IC50” value was 8.1. To H-RRRKTWYWW-OH belongs 0.32; to H-RGKYIRWRK-OH, 3.83; to H-RKVRWKIRV-OH, 0.32.

These data come from ChEMBL document CHEMBL1153389, “Identification of novel antibacterial peptides by chemoinformatics and machine learning” (2009).
